Results as given in ChEMBL document CHEMBL1154371, “Cytotoxic xanthone constituents of the stem bark of Garcinia mangostana (mangosteen)” (J Nat Prod, 2009).
Activity calls are given as the source filed them. The rule behind the calls is not given here.

Tests used:
[1] = test system: HT-29; assay: Cytotoxicity against human HT-29 cells; type: functional; settings: read-out: ED50 (the source's name)
Method in brief: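 HT-29 human colon cancer cells. Camptothecin was the positive control. Cytotoxic potency is given as ED50.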

[2] = target: T1, Nuclear factor NF-kappa-B p105 subunit (Homo sapiens, UniProt P19838); assay: Inhibition of p50 after 1 hr by ELISA
T1 sequence (P19838 whole entry): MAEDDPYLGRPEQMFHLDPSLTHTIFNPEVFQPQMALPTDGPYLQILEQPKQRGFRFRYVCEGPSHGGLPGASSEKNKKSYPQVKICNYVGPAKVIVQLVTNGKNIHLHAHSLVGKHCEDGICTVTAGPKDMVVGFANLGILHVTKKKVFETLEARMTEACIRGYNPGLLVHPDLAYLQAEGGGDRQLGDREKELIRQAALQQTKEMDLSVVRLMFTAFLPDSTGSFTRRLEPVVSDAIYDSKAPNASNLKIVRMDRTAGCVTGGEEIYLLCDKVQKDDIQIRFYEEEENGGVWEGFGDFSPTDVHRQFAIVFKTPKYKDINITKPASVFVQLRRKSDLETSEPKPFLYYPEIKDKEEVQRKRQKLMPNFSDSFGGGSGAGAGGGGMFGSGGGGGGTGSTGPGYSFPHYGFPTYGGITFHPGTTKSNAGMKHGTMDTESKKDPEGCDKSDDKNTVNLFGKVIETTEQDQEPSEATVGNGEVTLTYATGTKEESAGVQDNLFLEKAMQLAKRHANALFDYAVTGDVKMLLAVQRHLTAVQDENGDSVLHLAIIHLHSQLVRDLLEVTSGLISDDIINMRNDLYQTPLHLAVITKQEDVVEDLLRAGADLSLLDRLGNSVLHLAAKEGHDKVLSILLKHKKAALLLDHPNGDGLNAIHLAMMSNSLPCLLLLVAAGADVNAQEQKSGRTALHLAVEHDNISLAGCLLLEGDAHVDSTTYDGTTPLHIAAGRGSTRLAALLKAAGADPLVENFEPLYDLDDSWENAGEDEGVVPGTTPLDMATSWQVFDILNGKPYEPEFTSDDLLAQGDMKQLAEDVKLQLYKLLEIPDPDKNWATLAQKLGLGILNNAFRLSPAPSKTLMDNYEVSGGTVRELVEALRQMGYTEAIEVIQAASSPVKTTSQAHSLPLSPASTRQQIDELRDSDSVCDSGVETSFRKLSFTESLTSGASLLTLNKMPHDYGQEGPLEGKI

[3] = target: Transcription factor p65 (Homo sapiens, UniProt Q04206); assay: Inhibition of nuclear factor NF-kappa-B p65 subunit after 1 hr by ELISA
Chain of Transcription factor p65 (Q04206 whole entry): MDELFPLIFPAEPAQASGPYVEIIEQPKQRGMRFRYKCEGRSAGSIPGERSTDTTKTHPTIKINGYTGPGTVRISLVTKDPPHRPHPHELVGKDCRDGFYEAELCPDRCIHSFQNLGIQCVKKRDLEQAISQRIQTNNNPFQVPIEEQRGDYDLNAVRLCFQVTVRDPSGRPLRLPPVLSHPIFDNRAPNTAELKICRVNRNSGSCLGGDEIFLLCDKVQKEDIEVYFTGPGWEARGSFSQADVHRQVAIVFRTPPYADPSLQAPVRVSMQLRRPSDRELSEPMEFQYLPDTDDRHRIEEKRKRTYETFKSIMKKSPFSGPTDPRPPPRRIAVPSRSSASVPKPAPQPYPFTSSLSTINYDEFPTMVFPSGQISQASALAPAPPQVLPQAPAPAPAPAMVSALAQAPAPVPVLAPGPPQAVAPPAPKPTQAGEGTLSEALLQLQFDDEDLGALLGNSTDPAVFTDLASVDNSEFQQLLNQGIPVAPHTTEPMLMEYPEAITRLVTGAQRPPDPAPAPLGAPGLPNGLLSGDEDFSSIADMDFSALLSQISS

[4] = test system: LNCaP; assay: Growth inhibition of human LNCAP cells implanted at intraperitoneal compartment of NCr nu/nu mouse at 2.5 mg/kg to 20 mg/kg by hollow fiber assay; type: functional, organism-based
Method in brief: (§1)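 Cells were loaded into hollow fibers and implanted at the intraperitoneal site of mice. Compound was given at 2.5, 5, 10 and 20 mg/kg. Paclitaxel at 20 mg/kg was the positive control.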

[5] = test system: MCF7; assay: Growth inhibition of human MCF7 cells implanted at intraperitoneal compartment of NCr nu/nu mouse at 2.5 mg/kg to 20 mg/kg by hollow fiber assay; type: functional, organism-based
[6] = test system: HT-29; assay: Growth inhibition of human HT-29 cells implanted at intraperitoneal compartment of NCr nu/nu mouse at 2.5 mg/kg to 20 mg/kg by hollow fiber assay; type: functional, organism-based; method in brief: as §1

IC50 [2] [µM]	IC50 [3] [µM]	SMILES	EC50 [1] [µM]	growth inhibition (GI) [4]	growth inhibition (GI) [5]	growth inhibition (GI) [6]
		COc1c(O)cc2oc3cc4c(c(O)c3c(=O)c2c1CC=C(C)C)CCC(C)(C)O4	4.9			
> 20	> 20	COc1c(O)cc2oc3cc(O)c4c(c3c(=O)c2c1CC=C(C)C)OC(C)(C)C(O)C4 (stereo not given)				
> 20	11.3	CC(C)=CCc1c(O)c(CC=C(C)C)c2oc3c(O)cccc3c(=O)c2c1O [8-DEOXYGARTANIN]	> 10			
> 20	3.2	COc1c(O)cc2oc3cc(O)c(CC=C(C)C)c(O)c3c(=O)c2c1CCC(C)(C)O [GARCINONE D]	2.3			
		COc1c(O)cc2oc3cc4c(c(O)c3c(=O)c2c1CC=C(C)C)C[C@H](C(C)(C)O)O4	> 10			
> 20	> 20	COc1cc2oc3cc(O)c(OC)c(CC=C(C)C)c3c(=O)c2c2c1CC(O)C(C)(C)O2 (stereo not given)				
7.5	12.1	COc1cc2oc3cc(O)c(OC)c(CC=C(C)C)c3c(=O)c2c(O)c1CC=C(C)C	1.7			
> 20	19	CC(C)=CCc1c(O)c(CC=C(C)C)c2oc3c(O)ccc(O)c3c(=O)c2c1O [GARTANIN]	> 10			
		CC[C@@]1(O)C(=O)OCc2c1cc1n(c2=O)Cc2cc3ccccc3nc2-1 [CAMPTOTHECIN]	0.06			
> 20	15.9	COc1c(O)cc2oc3cc(O)c(CC=C(C)C)c(O)c3c(=O)c2c1CC=C(C)C [MANGOSTIN]	1.7	inactive	inactive	inactive

SMILES	IC50 [2] [µM]	IC50 [3] [µM]	EC50 [1] [µM]	growth inhibition (GI) [4]	growth inhibition (GI) [5]	growth inhibition (GI) [6]
COc1c(O)cc2oc3cc4c(c(O)c3c(=O)c2c1CC=C(C)C)C=CC(C)(C)O4 [MANGOSTANIN]	> 20	> 20	9.1			
COc1c(O)cc2oc3cc4c(c(O)c3c(=O)c2c1CC=C(C)C)[C@@H](c1c(O)c(CC=C(C)C)c(O)c2c(=O)c3c(CC=C(C)C)c(OC)c(O)cc3oc12)[C@H](C(C)(C)O)O4 [CRATOXYXANTHONE]	> 20	> 20				
